ChEMBL document CHEMBL4251575, “Design, synthesis, and biological evaluation of 1,3-diarylisoquinolines as novel topoisomerase I catalytic inhibitors” (Eur J Med Chem, 2018)
Activity calls are given as the source filed them. The calls are words filed in the database; no cut-off is given here.

Legend:
[1] = target: T1, DNA topoisomerase 1 (Homo sapiens) (UniProt P11387); experiment: Poison activity at topoisomerase 1 in human T47D cells assessed as induction of induction of DNA damage by measuring tail DNA levels at 5 uM after 24 hrs by SYBR Green staining-based comet assay; format: cell-based
T1 sequence (whole entry): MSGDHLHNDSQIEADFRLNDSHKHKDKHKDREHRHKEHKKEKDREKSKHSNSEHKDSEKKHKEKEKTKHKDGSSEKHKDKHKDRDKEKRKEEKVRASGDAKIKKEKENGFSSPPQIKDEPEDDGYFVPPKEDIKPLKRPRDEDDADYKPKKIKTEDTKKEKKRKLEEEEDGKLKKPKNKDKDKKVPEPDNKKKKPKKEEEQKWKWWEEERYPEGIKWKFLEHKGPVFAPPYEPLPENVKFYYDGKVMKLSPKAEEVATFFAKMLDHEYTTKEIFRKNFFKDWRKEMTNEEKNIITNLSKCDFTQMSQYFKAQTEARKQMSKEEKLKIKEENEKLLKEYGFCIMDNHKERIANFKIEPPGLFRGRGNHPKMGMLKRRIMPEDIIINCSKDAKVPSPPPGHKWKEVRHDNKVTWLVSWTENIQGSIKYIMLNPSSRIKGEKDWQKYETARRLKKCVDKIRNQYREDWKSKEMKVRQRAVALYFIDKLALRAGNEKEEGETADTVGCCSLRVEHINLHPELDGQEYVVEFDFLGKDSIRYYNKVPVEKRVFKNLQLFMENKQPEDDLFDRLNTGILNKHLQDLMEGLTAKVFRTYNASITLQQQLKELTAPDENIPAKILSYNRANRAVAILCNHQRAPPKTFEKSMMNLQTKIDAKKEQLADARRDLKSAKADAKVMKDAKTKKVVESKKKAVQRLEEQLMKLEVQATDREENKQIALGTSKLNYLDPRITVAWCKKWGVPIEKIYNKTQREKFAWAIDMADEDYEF
Procedure, shortened: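 T47D cells seeded 1 x 10⁵ per well, treated 24 h, trypsinised, resuspended in ice-cold PBS, embedded in low-melting agarose on slides. Lysed 30 min at 4 °C in the dark, alkaline unwinding (pH > 13) 30 min at r.t., alkaline electrophoresis 20 min at 15 V, SYBR Green staining, fluorescence microscopy; % tail DNA versus untreated control.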

[2] = target: T1, DNA topoisomerase 1 (Homo sapiens); experiment: Inhibition of human recombinant DNA topoisomerase 1-mediated DNA relaxation at 100 uM incubated for 30 mins using pBR322 DNA substrate by ethidium bromide dye-based agarose gel electrophoresis relative to control camptothecin
Procedure, shortened: (§1)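 pBR322 (100 ng) with recombinant human topo I (0.4 units) in 10 mM Tris-HCl pH 7.9, 150 mM NaCl, 0.1% BSA, 1 mM spermidine, 5% glycerol, 30 min at 37 °C. Stopped with sarcosyl/glycerol/dye and run on 1% agarose/TAE at 15 V for 7 h. EtBr-stained; supercoiled DNA quantified as % inhibition. Relative values are the ratio to the camptothecin control.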

[3] = target: T1, DNA topoisomerase 1 (Homo sapiens); experiment: Inhibition of DNA topoisomerase-1 in human T47D cells assessed as decrease in free topoisomerase-1 levels incubated for 2 hrs by band depletion assay; format: cell-based
Procedure, shortened: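 T47D cells seeded at 2×10^5 in 60-mm plates. On day 2 they were treated 2 h at 37 °C, harvested by trypsin and held in PBS containing the same compound concentration. Lysis in 62.5 mM Tris-HCl pH 6.8, 1 mM EDTA, 2% SDS with sonication, then centrifuged. 50 µg protein run on 8% SDS-PAGE; Western blot for free topo I with ECL detection.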

T47D = experiment: Cytotoxicity against human T47D cells after 72 hrs by cell counting kit-8 analysis; format: functional, cell-based
Procedure, shortened: (§2)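 Cells seeded at 2×10^5 or 1×10^5 per well, grown overnight in medium with 10% FBS at 37 °C, 5% CO₂, then FBS-starved 4 h. Graded compound concentrations given for 72 h. CCK-8 then added for 4 h and absorbance read at 450 nm. IC50 from a four-parameter logistic fit; mean ± S.D. of three experiments, each in triplicate.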

HCT-15 = experiment: Cytotoxicity against human HCT15 cells after 72 hrs by cell counting kit-8 analysis; format: functional, cell-based; conditions: HCT-15, 72 h; procedure, shortened: as §2
[4] = target: DNA topoisomerase 2-alpha (Homo sapiens) (UniProt P11388); experiment: Inhibition of human DNA topoisomerase 2 alpha-mediated DNA relaxation at 100 uM incubated for 30 mins using pBR322 DNA substrate by ethidium bromide dye-based agarose gel electrophoresis
Procedure, shortened: (§3)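 Stopped with EDTA and run on 1% agarose/TAE at 25 V for 4 h. EtBr-stained; supercoiled DNA quantified as % inhibition. Relative values are the ratio to the etoposide control.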

[5] = target: T1, DNA topoisomerase 1 (Homo sapiens); experiment: Inhibition of human recombinant DNA topoisomerase 1-mediated DNA relaxation at 100 uM incubated for 30 mins using pBR322 DNA substrate by ethidium bromide dye-based agarose gel electrophoresis; procedure, shortened: as §1
[6] = target: T1, DNA topoisomerase 1 (Homo sapiens); experiment: Inhibition of human recombinant DNA topoisomerase 1-mediated DNA relaxation at 20 uM incubated for 30 mins using pBR322 DNA substrate by ethidium bromide dye-based agarose gel electrophoresis; procedure, shortened: as §1
Sus scrofa [7] = organism: Sus scrofa; experiment: Inhibition of porcine brain tubulin polymerization at 15 uM after 61 mins by spectroscopic analysis
Procedure, shortened: (§4)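 Porcine brain tubulin at 1.5 mg/mL final in cold PEM buffer (80 mM Na-PIPES pH 6.9, 1 mM MgCl₂, 30% glycerol, 1 mM EGTA) with 1 mM GTP. Compounds were dissolved in DMSO and diluted in PEM. They were pre-warmed 2 min at 37 °C before tubulin was added. DMSO vehicle and paclitaxel controls. A340 was read each minute for 61 min at 37 °C.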

[8] = target: T1, DNA topoisomerase 1 (Homo sapiens); experiment: Inhibition of human recombinant DNA topoisomerase 1-mediated DNA relaxation at 20 uM incubated for 30 mins using pBR322 DNA substrate by ethidium bromide dye-based agarose gel electrophoresis relative to control camptothecin; procedure, shortened: as §1
DNA = experiment: Binding affinity to […] (unknown origin) at 100 uM preincubated for 30 mins in presence of Hoechst 33342 followed by compound addition measured after 30 mins by fluorescence assay; format: nucleic-acid assay
Procedure, shortened: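 ctDNA (30 µM final) pre-mixed with Hoechst 33342 (1 µg/mL final) in 10 mM Tris (pH 7.2), 30 min at r.t. with shaking. Compound then added (0–100 μM series; DMSO 1% in all wells, DMSO-only control) and incubated 30 min at r.t. Fluorescence read at 361 nm excitation, emission spectrum 400–600 nm.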

[9] = target: T1, DNA topoisomerase 1 (Homo sapiens); experiment: Poison activity at topoisomerase 1 (unknown origin) assessed as […] in enzyme mediated DNA cleavage complex formation by measuring increase in nicked DNA level at 500 uM using supercoiled pBR322 plasmid DNA as substrate after 20 mins by ethidium bromine dye-based agarose gel electrophoresis analysis
Procedure, shortened: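 Supercoiled pBR322 (100 ng) pre-reacted 10 min with topo I (3 units), then compound added for 20 min at 37 °C. Stopped with 0.5% sarcosyl and digested with proteinase K at 45 °C for 30 min, then heated 2 min at 70 °C. Run on 1.5% agarose/TAE containing 0.5 μg/mL EtBr; nicked DNA versus DMSO control, CPT as poison control.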

MCF-10A = experiment: Cytotoxicity against human MCF10A cells after 72 hrs by cell counting kit-8 analysis; format: cell-based; procedure, shortened: as §2
Sus scrofa [10] = organism: Sus scrofa; experiment: Induction of porcine brain tubulin polymerization at 10 uM after 61 mins by spectroscopic analysis; procedure, shortened: as §4
[11] = target: T1, DNA topoisomerase 1 (Homo sapiens); experiment: Poison activity at human topoisomerase 1 assessed as induction of relaxation of pHOT1 DNA substrate at 1000 uM incubated for 30 mins by ethidium bromide dye-based agarose gel electrophoresis analysis
Procedure, shortened: (§5)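 pHOT1 (100 ng) relaxed first with topo I (3 units) in 10 mM Tris-HCl pH 7.5, 1 mM EDTA, 30 min at 37 °C. Compound then added for a further 30 min at 37 °C; amsacrine positive control at 100–1000 μM. Stopped with 1% SDS and run on 1% agarose at 15 V/cm for 12–15 h. EtBr-stained and imaged.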

[12] = target: T1, DNA topoisomerase 1 (Homo sapiens); experiment: Inhibition of free DNA topoisomerase-1 in human T47D cells at 50 uM assessed as suppression of camptothecin-induced decrease in free topoisomerase-1 levels pre-treated before camptothecin addition and measured after 2 hrs by band depletion assay; format: cell-based
[13] = target: DNA topoisomerase 2-alpha (Homo sapiens) (UniProt P11388); experiment: Inhibition of human DNA topoisomerase 2 alpha-mediated DNA relaxation at 100 uM incubated for 30 mins using pBR322 DNA substrate by ethidium bromide dye-based agarose gel electrophoresis relative to control etoposide; procedure, shortened: as §3
[14] = target: T1, DNA topoisomerase 1 (Homo sapiens); experiment: Poison activity at topoisomerase 1 in human T47D cells assessed as induction of induction of DNA damage by measuring tail DNA levels at 10 uM after 24 hrs by SYBR Green staining-based comet assay; format: cell-based
Procedure, shortened: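 T47D cells seeded at 1×10^5 per well and treated 24 h, then trypsinized and suspended in ice-cold PBS. Embedded in low-melting agarose, lysed 30 min at 4 °C and alkaline-unwound (pH > 13) 30 min at r.t. Alkaline electrophoresis 20 min at 15 V, then SYBR Green stain and fluorescence microscopy. Read-out is % tail DNA versus untreated and CPT controls.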

Sus scrofa [15] = organism: Sus scrofa; experiment: Inhibition of porcine brain tubulin polymerization at 10 uM after 61 mins by spectroscopic analysis; procedure, shortened: as §4
[16] = target: T1, DNA topoisomerase 1 (Homo sapiens); experiment: Poison activity at human topoisomerase 1 assessed as induction of relaxation of pHOT1 DNA substrate at 100 to 1000 uM incubated for 30 mins by ethidium bromide dye-based agarose gel electrophoresis analysis; procedure, shortened: as §5

Chain of DNA topoisomerase 2-alpha (Homo sapiens) (P11388 whole entry): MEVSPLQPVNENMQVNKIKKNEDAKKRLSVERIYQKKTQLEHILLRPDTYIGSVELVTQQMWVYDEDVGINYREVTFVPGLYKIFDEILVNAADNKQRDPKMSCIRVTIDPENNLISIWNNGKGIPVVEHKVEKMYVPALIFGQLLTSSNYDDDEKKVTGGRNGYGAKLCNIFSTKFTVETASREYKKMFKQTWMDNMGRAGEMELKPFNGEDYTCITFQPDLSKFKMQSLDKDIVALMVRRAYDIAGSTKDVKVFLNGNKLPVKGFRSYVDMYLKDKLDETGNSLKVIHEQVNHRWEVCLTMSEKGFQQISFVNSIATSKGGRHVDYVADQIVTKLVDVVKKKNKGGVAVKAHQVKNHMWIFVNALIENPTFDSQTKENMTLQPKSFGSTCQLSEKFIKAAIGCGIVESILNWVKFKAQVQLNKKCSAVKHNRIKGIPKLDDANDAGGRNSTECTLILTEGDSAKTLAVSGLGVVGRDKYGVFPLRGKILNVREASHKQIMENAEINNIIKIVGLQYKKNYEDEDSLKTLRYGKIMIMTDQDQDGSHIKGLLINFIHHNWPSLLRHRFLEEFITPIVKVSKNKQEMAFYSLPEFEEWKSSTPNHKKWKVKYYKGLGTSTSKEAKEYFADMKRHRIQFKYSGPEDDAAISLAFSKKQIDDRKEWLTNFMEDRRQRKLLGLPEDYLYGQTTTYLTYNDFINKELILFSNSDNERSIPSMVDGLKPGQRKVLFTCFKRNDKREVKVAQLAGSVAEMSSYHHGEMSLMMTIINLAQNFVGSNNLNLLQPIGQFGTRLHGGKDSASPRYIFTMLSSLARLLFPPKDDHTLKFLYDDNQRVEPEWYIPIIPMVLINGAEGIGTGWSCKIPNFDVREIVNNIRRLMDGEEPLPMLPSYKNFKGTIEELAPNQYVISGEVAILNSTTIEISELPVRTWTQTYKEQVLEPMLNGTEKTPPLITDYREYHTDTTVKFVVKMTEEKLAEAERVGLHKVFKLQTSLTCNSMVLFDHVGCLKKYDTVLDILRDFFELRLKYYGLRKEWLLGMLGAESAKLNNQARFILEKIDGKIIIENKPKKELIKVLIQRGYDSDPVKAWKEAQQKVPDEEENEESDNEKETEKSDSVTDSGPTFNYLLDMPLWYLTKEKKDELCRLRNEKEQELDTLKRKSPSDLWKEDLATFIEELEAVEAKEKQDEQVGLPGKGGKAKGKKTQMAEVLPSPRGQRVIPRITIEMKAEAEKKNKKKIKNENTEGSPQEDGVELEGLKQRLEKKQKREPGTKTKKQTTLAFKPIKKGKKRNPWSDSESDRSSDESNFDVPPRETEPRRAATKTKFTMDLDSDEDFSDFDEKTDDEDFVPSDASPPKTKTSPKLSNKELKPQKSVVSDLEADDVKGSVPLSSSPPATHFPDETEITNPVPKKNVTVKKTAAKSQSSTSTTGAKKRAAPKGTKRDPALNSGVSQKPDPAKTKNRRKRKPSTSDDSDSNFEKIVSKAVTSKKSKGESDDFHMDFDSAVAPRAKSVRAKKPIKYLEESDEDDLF

SMILES	Activity [1] [%]	Ratio [2]	inhibition [3]	IC50 (T47D) [nM]	IC50 (HCT-15) [nM]	inhibition [4] [%]	inhibition [5] [%]	inhibition [6] [%]	inhibition (Sus scrofa [7])	Ratio [8]	Activity (DNA)	Activity [9]	IC50 (MCF-10A) [µM]	Tubulin polymerization induction (Sus scrofa [10])	Activity [11]	inhibition [12]	Ratio [13]	Activity [14] [%]	inhibition (Sus scrofa [15])	Activity [16]
CC[C@@]1(O)C(=O)OCc2c1cc1n(c2=O)Cc2cc3ccccc3nc2-1	25																			
COc1ccc(-c2cc3cc(C)ccc3c(-c3cccc(N)c3)n2)c(C)c1	5.82	1.22	inactive	740	2770	4.1	79.7	72.4	Active	2.53	inactive	inactive	5.74	inactive	inactive	Active	0.06	9.43		
COc1cc(OC)cc(-c2cc3ccc(N(C)C)cc3c(-c3cccc(N)c3)n2)c1		1.12		3590	2530	2.5	73.1	71.5		2.5			42	inactive			0.04		inactive	
COc1cc(NS(C)(=O)=O)ccc1Nc1c2ccccc2nc2ccccc12																				Active
